From ChEMBL document CHEMBL1275303, “Synthesis and antimicrobial activity of 2-substituted [4-(1,3,4-oxadiazol-2-yl methyl)] phthalazin-1(2H)-one derivatives” (2010)

Key:
Nannizzia gypsea [1] = test: Antimicrobial activity against Microsporum gypseum at 100 ug/mL after 72 hrs by well plate method; format: functional; details: read-out: IZ
Outline: (§1)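 Antifungal well-plate assay on Sabouraud dextrose agar using a 72 h old broth culture of the fungal strain. Wells were filled with compound dissolved in DMSO (100 or 50), and the zone of inhibition around each well was measured. […] served as reference.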

Salmonella typhi [2] = test: Antimicrobial activity against Salmonella typhi at 100 ug/mL after 24 hrs by well plate method; format: functional, Salmonella enterica subsp. enterica serovar Typhi; details: Salmonella enterica, read-out: IZ
Outline: (§2)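 Agar well diffusion in nutrient agar: about 1 cm³ of a 24 h broth culture placed in a sterile dish, molten agar at 45 °C poured over it and allowed to set. 6 mm holes cut with a sterile cork borer and filled with compound solution in DMSO. Incubated 24 h at 37 °C; inhibition zone diameter read in mm. Run in duplicate, standard deviation calculated.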

Staphylococcus aureus [3] = test: Antimicrobial activity against Staphylococcus aureus at 50 ug/mL after 24 hrs by well plate method; format: functional; details: read-out: IZ
Outline: (§3)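 Agar well diffusion in nutrient agar. About 1 cm³ of a 24 h broth culture was placed in sterile dishes, and molten agar at 45 °C was poured over it and set. 6 mm wells were bored and filled with compound in DMSO (100 or 50). Plates were incubated 24 h at 37 °C, and the inhibition zone was read in mm. Duplicate runs, with standard deviation; amoxicillin as reference.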

Escherichia coli [4] = test: Antimicrobial activity against Escherichia coli at 50 ug/mL after 24 hrs by well plate method; format: functional; details: read-out: IZ; outline: as §3
Staphylococcus aureus [5] = test: Antimicrobial activity against Staphylococcus aureus at 100 ug/mL after 24 hrs by well plate method; format: functional; details: read-out: IZ; outline: as §3
Aspergillus flavus [6] = test: Antimicrobial activity against Aspergillus flavus at 50 ug/mL after 72 hrs by well plate method; format: functional; details: read-out: IZ
Aspergillus flavus [7] = test: Antimicrobial activity against Aspergillus flavus at 100 ug/mL after 72 hrs by well plate method; format: functional; details: read-out: IZ
Escherichia coli [8] = test: Antimicrobial activity against Escherichia coli at 100 ug/mL after 24 hrs by well plate method; format: functional; details: read-out: IZ; outline: as §3
Candida albicans [9] = test: Antimicrobial activity against Candida albicans at 50 ug/mL after 72 hrs by well plate method; format: functional; details: read-out: IZ; outline: as §1
Bacillus subtilis [10] = test: Antimicrobial activity against Bacillus subtilis at 50 ug/mL after 24 hrs by well plate method; format: functional; details: read-out: IZ; outline: as §3
Candida albicans [11] = test: Antimicrobial activity against Candida albicans at 100 ug/mL after 72 hrs by well plate method; format: functional; details: read-out: IZ; outline: as §1
Nannizzia gypsea [12] = test: Antimicrobial activity against Microsporum gypseum at 50 ug/mL after 72 hrs by well plate method; format: functional; details: read-out: IZ; outline: as §1
[13] = test system: Chrysosporium keratinophilum; test: Antimicrobial activity against Chrysosporium keratinophilum at 100 ug/mL after 72 hrs by well plate method; format: functional; details: read-out: IZ; outline: as §1
[14] = test system: Chrysosporium keratinophilum; test: Antimicrobial activity against Chrysosporium keratinophilum at 50 ug/mL after 72 hrs by well plate method; format: functional; details: read-out: IZ; outline: as §1
Bacillus subtilis [15] = test: Antimicrobial activity against Bacillus subtilis at 100 ug/mL after 24 hrs by well plate method; format: functional; details: read-out: IZ; outline: as §3
Salmonella typhi [16] = test: Antimicrobial activity against Salmonella typhi at 50 ug/mL after 24 hrs by well plate method; format: functional, Salmonella enterica subsp. enterica serovar Typhi; details: Salmonella enterica, read-out: IZ; outline: as §2

| SMILES | zone of inhibition at 100 µg/mL (Nannizzia gypsea [1]) [mm] | zone of inhibition at 100 µg/mL (Salmonella typhi [2]) [mm] | zone of inhibition at 50 µg/mL (Staphylococcus aureus [3]) [mm] | zone of inhibition at 50 µg/mL (Escherichia coli [4]) [mm] | zone of inhibition at 100 µg/mL (Staphylococcus aureus [5]) [mm] | zone of inhibition at 50 µg/mL (Aspergillus flavus [6]) [mm] | zone of inhibition at 100 µg/mL (Aspergillus flavus [7]) [mm] | zone of inhibition at 100 µg/mL (Escherichia coli [8]) [mm] | zone of inhibition at 50 µg/mL (Candida albicans [9]) [mm] | zone of inhibition at 50 µg/mL (Bacillus subtilis [10]) [mm] | zone of inhibition at 100 µg/mL (Candida albicans [11]) [mm] | zone of inhibition at 50 µg/mL (Nannizzia gypsea [12]) [mm] | zone of inhibition at 100 µg/mL [13] [mm] | zone of inhibition at 50 µg/mL [14] [mm] | zone of inhibition at 100 µg/mL (Bacillus subtilis [15]) [mm] | zone of inhibition at 50 µg/mL (Salmonella typhi [16]) [mm] |
| --- | --- | --- | --- | --- | --- | --- | --- | --- | --- | --- | --- | --- | --- | --- | --- | --- |
| O=c1c2ccccc2c(Cc2nnc(-c3ccsc3)o2)nn1Cc1cnc(Cl)s1 | 9.5 | 12 | 7 | 10 | 10 | 3.5 | 8.5 | 16 | 4.5 | 4 | 8.5 | 6.5 | 11.5 | 5.5 | 8 | 7 |
| O=c1c2ccccc2c(Cc2nnc(-c3ccc(Cl)cc3)o2)nn1Cc1cnc(Cl)s1 | 4 | 9.5 | 7 | 5 | 10 | 2.5 | 5 | 9 | 3 | 3 | 6.5 | 1 | 4.5 | 2 | 5.5 | 5 |
| Cc1ccccc1-c1nnc(Cc2nn(Cc3cnc(Cl)s3)c(=O)c3ccccc23)o1 | 3 | 5 | 0 | 6 | 2 | 1 | 2 | 6 | 0 | 2 | 3.5 | 1 | 3.5 | 0 | 5 | 3 |
| O=c1c2ccccc2c(Cc2nnc(-c3ccc(Cl)nc3)o2)nn1Cc1cnc(Cl)s1 | 7.5 | 5 | 4 | 8 | 7 | 4 | 8 | 12 | 9.5 | 4 | 10.5 | 4 | 8.5 | 5.5 | 6 | 3 |
| Cc1nnc(Cc2nn(CCN3CCOCC3)c(=O)c3ccccc23)o1 | 3.5 | 4.5 | 0 | 0 | 3.5 | 1 | 3.5 | 2.5 | 1 | 0 | 2.5 | 0 | 0 | 0 | 1 | 1.5 |
| O=c1c2ccccc2c(Cc2nnc(C(F)(F)F)o2)nn1CCN1CCOCC1 | 4 | 2.5 | 0 | 0 | 0 | 2.5 | 5.5 | 3.5 | 0.5 | 2 | 3.5 | 2 | 4.5 | 2 | 5 | 0 |
